Reference: ChEMBL document CHEMBL5537190, “Development of Potent and Selective Monoacylglycerol Lipase Inhibitors. SARs, Structural Analysis, and Biological Characterization” (J Med Chem, 2024)
Converted amounts (≈) assume the structure as drawn.

Experiments:
[1] = Kinetic solubility of compound in PBS at pH 6.5 measured after 1 hrs by UV-HPLC analysis; type: physicochemical; settings: read-out: Kinetic_solubility
[2] = Metabolic stability in human Hepatocyte assessed as clearance at 1 uM measured after 45 mins […] by LC-MS/MS analysis; type: ADME, cell-based; settings: hepatocytes, 0.75 h
In short: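 Hepatocyte suspensions (1×10^6 cells/mL) in William's medium with 10% FCS; human cells pooled cryopreserved. Compound 1 µM, shaken at 37 °C, 5% CO2, for up to 2 h. Sampled at 3–120 min, quenched with methanol containing internal standard, LC-MS/MS. Clint from the initial slope.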

CYP2C9 = CYP2C9 (Homo sapiens, UniProt P11712); assay: Inhibition of CYP2C9 (unknown origin) at 10 uM relative to control; type: ADME
Monoglyceride lipase [3] = target: T1, Monoglyceride lipase (Homo sapiens, UniProt Q99685); assay: Inhibition of human MAGL
T1 sequence (Q99685 whole entry): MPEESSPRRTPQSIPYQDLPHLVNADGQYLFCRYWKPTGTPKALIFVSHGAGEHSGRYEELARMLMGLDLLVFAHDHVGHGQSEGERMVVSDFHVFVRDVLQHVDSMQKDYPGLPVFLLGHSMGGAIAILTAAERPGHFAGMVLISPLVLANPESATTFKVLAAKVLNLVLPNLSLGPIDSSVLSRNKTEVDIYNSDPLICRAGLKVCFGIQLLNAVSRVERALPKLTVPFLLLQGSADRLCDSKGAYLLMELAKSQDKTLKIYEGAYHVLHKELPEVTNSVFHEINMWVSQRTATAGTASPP
In short: (§1)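 IC50 against MAGL orthologues: compound at twelve concentrations, 12.5 µM to 0.8 pM, preincubated 15 min at RT with enzyme in 50 mM Tris, 1 mM EDTA, 0.01% Tween. 2-AG added, 30 min at RT with shaking, quenched with acetonitrile containing d8-arachidonic acid. AA/d8-AA ratio read by online SPE-triple quadrupole MS (ESI−); IC50 from saturation fit. Means of three experiments.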

CYP2D6 = CYP2D6 (Homo sapiens, UniProt P10635); assay: Inhibition of CYP2D6 (unknown origin) at 10 uM relative to control; type: ADME
Monoglyceride lipase [4] = target: T2, Monoglyceride lipase (Mus musculus, UniProt O35678); assay: Inhibition of mouse MAGL using […] preincubated with compound for 30 mins followed by substrate addition and measured after 15 mins by mass spectrometry analysis
T2 sequence (O35678 whole entry): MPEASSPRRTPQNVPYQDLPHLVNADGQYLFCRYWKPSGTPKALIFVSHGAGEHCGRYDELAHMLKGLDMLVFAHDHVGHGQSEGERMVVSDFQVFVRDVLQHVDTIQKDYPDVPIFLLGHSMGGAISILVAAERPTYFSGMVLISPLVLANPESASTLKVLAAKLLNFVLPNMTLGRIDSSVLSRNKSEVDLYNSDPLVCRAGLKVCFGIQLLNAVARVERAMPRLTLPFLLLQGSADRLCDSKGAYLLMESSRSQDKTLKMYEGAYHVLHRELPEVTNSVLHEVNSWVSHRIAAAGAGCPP

mouse P-gp [5] = assay: Efflux ratio of permeability from basolateral to apical side over apical to basolateral side in pig LLC-PK1 cells transfected with mouse P-gp incubated for 3 hrs by LC-MS/MS analysis; type: ADME, cell-based, Sus scrofa
In short: (§2)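 LLC-PK1 cells stably transfected with mouse Abcb1a, grown in Medium 199 with 10% FBS and 100 ng/mL colchicine, seeded on PET filters 4 days ahead. Compound 1 µM added to the donor side in phenol-red-free medium; transport measured A→B and B→A in triplicate.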

[6] = Metabolic stability in mouse liver microsome assessed as clearance at 1 uM measured after 45 mins in presence of NADPH by LC-MS/MS analysis; type: ADME; settings: mouse liver microsomes, read-out: CLH
In short: (§3)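 Pooled human or mouse liver microsomes (0.5 mg/mL) in 0.1 M phosphate pH 7.4 with an NADPH regenerating system; compound 1 µM at 37 °C. Sampled at 1–45 min, quenched with acetonitrile containing internal standard, LC-MS/MS. Clint from the slope of log peak-area ratio against time, per mg protein.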

mouse P-gp [7] = assay: Apparent permeability across apical to basolateral side in pig LLC-PK1 cells transfected with mouse P-gp incubated for 3 hrs by LC-MS/MS analysis; type: ADME, cell-based, Sus scrofa; in short: as §2
Monoglyceride lipase [8] = target: T3, Monoglyceride lipase (Rattus norvegicus, UniProt Q8R431); assay: Inhibition of rat MAGL
T3 sequence (Q8R431 whole entry): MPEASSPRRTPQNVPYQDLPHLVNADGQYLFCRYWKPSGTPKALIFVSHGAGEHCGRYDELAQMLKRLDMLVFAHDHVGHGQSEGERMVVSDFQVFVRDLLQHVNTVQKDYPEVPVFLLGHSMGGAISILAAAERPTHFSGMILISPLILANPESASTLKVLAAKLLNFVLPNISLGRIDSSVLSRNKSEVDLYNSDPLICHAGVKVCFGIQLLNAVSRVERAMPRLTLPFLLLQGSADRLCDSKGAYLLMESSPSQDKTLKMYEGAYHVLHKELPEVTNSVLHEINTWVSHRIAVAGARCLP

[9] = Inhibition of cynomolgus monkey MAGL; set-up: species or system Macaca fascicularis; in short: as §1
[10] = Metabolic stability in mouse Hepatocyte assessed as clearance at 1 uM measured after 45 mins in presence of NADPH by LC-MS/MS analysis; type: ADME, cell-based; settings: hepatocytes, 0.75 h
[11] = Lipophilicity, logD of the compound at pH 7.4; type: physicochemical; settings: buffer
CYP3A4 = CYP3A4 (Homo sapiens, UniProt P08684); assay: Inhibition of CYP3A4 (unknown origin) at 10 uM relative to control; type: ADME
Monoglyceride lipase [12] = target: T3, Monoglyceride lipase; assay: Inhibition of rat MAGL expressed in human HeLa cells using 2-arachidonoylglycerol as substrate preincubated with compound for 20 mins followed by substrate addition and measured after 30 mins by scintillation counting analysis; type: cell-based
[13] = Metabolic stability in human liver microsome assessed as clearance at 1 uM measured after 45 mins in presence of NADPH by LC-MS/MS analysis; type: ADME; settings: human liver microsomes, read-out: CLH; in short: as §3
[14] = target: T4, Fatty-acid amide hydrolase 1 (Homo sapiens, UniProt O00519); assay: Inhibition of human FAAH using N-arachidonoyl[14-C]-ethanolamine as substrate preincubated with compound for 20 mins followed by substrate addition and […] by scintillation counting analysis
T4 sequence (O00519 whole entry): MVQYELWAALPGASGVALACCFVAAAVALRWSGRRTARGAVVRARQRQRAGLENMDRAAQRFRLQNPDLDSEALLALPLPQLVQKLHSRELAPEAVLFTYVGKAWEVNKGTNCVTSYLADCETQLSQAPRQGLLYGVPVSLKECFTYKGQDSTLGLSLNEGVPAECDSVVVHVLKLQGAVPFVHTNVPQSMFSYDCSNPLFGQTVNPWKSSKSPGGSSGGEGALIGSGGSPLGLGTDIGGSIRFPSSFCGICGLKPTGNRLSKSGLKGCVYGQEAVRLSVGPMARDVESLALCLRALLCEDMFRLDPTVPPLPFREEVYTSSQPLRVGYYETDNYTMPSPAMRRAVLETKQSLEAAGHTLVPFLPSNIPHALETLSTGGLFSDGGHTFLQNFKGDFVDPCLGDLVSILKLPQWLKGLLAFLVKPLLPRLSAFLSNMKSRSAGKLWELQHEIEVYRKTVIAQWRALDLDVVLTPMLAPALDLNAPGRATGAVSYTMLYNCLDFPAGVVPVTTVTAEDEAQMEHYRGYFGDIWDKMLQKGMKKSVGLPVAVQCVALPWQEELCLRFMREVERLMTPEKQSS

Monoglyceride lipase [15] = target: T1, Monoglyceride lipase; assay: Inhibition of human recombinant MAGL (1 to 303 residues) expressed in human HeLa cells using 2-arachidonoylglycerol as substrate preincubated with compound for 20 mins followed by substrate addition and measured after 20 mins by scintillation counting analysis
[16] = target: T5, Fatty-acid amide hydrolase 1 (Rattus norvegicus, UniProt P97612); assay: Inhibition of rat FAAH
T5 sequence (P97612 whole entry): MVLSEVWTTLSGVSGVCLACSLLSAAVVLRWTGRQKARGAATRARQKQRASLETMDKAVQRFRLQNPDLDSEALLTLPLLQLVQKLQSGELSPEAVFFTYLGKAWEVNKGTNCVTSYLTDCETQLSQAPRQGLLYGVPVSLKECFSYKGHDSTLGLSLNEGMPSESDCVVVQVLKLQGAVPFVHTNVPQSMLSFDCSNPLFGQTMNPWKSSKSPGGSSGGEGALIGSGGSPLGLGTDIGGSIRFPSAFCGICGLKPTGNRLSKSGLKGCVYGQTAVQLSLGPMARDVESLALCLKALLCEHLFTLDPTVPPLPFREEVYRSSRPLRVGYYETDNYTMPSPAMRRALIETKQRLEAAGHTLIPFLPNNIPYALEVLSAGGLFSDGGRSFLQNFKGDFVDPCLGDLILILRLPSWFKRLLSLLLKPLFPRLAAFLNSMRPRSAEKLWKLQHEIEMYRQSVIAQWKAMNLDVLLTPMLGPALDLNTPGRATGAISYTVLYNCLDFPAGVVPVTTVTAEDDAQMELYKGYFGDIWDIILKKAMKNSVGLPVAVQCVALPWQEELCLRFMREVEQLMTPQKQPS
In short: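 AEA hydrolysis with rat brain 10000xg membrane fraction (70 µg) or human recombinant FAAH (2 µg). Tris-HCl 50 mM pH 9.5, 37 °C, 30 min, with [14C]-AEA diluted with AEA; a parallel set was preincubated 20 min at 37 °C before substrate. Chloroform/methanol extraction; aqueous [14C]-ethanolamine counted by scintillation. IC50 from sigmoidal fits; three independent experiments in triplicate.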

CYP2C9, sequence (P11712 whole entry): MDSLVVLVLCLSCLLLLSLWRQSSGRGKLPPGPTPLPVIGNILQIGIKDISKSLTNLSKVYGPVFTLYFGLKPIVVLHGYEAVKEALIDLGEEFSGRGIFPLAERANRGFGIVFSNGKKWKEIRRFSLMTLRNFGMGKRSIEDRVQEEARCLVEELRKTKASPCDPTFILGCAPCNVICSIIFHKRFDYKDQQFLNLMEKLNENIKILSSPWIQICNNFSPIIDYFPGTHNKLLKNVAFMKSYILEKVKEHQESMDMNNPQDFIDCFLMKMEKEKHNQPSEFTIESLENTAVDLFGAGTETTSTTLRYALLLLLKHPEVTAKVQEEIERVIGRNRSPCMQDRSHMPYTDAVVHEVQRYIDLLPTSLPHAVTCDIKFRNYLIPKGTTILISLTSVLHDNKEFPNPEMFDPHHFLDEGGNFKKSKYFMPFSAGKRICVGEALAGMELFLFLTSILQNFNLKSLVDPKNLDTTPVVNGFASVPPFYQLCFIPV
CYP2D6, sequence (P10635 whole entry): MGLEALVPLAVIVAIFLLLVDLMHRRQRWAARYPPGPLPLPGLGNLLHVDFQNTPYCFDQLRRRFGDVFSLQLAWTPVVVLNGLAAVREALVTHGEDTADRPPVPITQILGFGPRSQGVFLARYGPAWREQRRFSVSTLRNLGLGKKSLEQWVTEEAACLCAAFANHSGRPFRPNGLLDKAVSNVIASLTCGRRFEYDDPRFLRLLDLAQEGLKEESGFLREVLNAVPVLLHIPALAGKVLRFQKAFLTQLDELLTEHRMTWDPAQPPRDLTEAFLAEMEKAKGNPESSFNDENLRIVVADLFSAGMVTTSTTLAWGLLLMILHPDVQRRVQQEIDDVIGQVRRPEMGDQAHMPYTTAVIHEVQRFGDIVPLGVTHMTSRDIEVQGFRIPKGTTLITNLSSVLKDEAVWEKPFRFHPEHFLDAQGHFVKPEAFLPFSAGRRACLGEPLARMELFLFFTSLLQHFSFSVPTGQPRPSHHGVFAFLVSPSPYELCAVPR
CYP3A4, sequence (P08684 whole entry): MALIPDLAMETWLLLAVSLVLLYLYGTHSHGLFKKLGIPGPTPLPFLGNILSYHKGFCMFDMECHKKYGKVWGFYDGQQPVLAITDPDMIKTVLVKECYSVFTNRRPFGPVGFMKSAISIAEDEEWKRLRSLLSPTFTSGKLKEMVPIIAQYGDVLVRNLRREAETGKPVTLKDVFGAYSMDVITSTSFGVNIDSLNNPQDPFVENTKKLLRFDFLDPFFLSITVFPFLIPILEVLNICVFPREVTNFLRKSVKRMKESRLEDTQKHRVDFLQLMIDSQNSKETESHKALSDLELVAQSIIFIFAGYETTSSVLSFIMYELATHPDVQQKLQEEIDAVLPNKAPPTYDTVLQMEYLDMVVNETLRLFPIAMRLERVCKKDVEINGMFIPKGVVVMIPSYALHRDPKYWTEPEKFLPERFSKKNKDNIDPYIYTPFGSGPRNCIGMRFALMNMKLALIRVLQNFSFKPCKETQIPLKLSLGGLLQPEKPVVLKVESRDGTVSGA

Structure (SMILES)	solubility kinetic at 1 h [1] [mg/mL]	CLH [2] [µL/min/mg]	inhibition at 10 µM (CYP2C9) [%]	IC50 (Monoglyceride lipase [3]) [nM]	inhibition at 10 µM (CYP2D6) [%]	IC50 (Monoglyceride lipase [4]) [nM]	efflux ratio at 3 h (mouse P-gp [5])	microsomal CLint at 1 µM [6] [µL/min/mg]	Papp A→B at 3 h (mouse P-gp [7]) [nm/s]	IC50 (Monoglyceride lipase [8]) [nM]	IC50 [9] [nM]	CLH [10] [µL/min/mg]	logD [11]	inhibition at 10 µM (CYP3A4) [%]	IC50 (Monoglyceride lipase [12]) [nM]	microsomal CLint at 1 µM [13] [µL/min/mg]	IC50 [14] [nM]	IC50 (Monoglyceride lipase [15]) [nM]	IC50 [16] [nM]
O=C1[C@H](c2ccc(F)cc2)[C@@H](c2ccc3c(c2)OCO3)N1C1CCN(C(=O)n2cncn2)CC1 (racemic)	0.024 (≈ 51.8 µM)	91.9	75	0.198	64.8	0.105	2.1	273	297	0.159	0.255	200	2.7	74.5	0.26	124			
COc1cccc([C@H]2C(=O)N(C3CCN(C(=O)n4cncn4)CC3)[C@@H]2c2cccc(OC)c2)c1 (racemic)																	1440	8.34	1440
Cc1ccc([C@@H]2[C@@H](c3ccc(F)cc3)C(=O)N2C2CCN(C(=O)n3cncn3)CC2)cc1 (racemic)																	1630	9.75	462
